Assays:
[1] = target: T1, Aldehyde dehydrogenase 1A1 (Gallus gallus, UniProt P27463); test: Inhibition of N-terminal His6-tagged recombinant chick RALDH1 expressed in Escherichia coli BL21(DE3) cells using RAL as substrate preincubated for 20 mins followed by substrate addition and measured after 30 mins in presence of NADH by fluorescence assay
T1 sequence (P27463 whole entry): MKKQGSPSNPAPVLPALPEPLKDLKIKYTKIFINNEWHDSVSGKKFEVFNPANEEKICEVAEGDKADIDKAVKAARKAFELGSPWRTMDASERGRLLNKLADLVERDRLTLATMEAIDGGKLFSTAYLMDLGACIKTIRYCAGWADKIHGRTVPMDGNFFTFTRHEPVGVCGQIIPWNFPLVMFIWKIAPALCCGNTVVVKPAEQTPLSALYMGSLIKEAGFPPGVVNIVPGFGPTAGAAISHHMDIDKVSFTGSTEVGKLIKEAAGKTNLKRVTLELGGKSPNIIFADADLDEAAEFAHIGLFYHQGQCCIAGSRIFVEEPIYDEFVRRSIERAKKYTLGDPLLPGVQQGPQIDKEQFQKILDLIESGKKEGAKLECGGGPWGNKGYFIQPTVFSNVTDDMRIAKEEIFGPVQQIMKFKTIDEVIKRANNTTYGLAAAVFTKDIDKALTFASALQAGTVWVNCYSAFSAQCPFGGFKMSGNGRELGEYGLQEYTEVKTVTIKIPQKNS
In short: (§1)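 Purified His-tagged recombinant enzyme in dialysis buffer with 2 mM DTT. Amounts were chick RALDH1 2 μg (0.358 μM), chick RALDH2 0.5 μg (0.091 μM), chick RALDH3 2 μg (0.355 μM) and human RALDH2 1 μg (0.176 μM). Enzyme pre-incubated 20 min at 37°C with 0–10 μM inhibitor in DMSO. Reaction started with final 4 mM NAD+ in pyrophosphate pH 8.2 buffer plus 250 μM retinaldehyde, 30 min at 37°C. NADH read fluorimetrically (Ex/Em 540/590) against a standard curve. Triplicates, 3–5 experiments.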

[2] = Inhibition of N-terminal His6-tagged recombinant chick RALDH3 expressed in Escherichia coli BL21(DE3) cells using RAL as substrate preincubated for 20 mins followed by substrate addition and measured after 30 mins in presence of NADH by fluorescence assay; parameters: species or system Gallus gallus; in short: as §1
[3] = target: T2, Retinal dehydrogenase 2 (Homo sapiens, UniProt O94788); test: Inhibition of N-terminal His6-tagged recombinant human RALDH2 using RAL as substrate preincubated for 20 mins followed by substrate addition and measured after 30 mins in presence of NADH by fluorescence assay; in short: as §1
T2 sequence (O94788 whole entry): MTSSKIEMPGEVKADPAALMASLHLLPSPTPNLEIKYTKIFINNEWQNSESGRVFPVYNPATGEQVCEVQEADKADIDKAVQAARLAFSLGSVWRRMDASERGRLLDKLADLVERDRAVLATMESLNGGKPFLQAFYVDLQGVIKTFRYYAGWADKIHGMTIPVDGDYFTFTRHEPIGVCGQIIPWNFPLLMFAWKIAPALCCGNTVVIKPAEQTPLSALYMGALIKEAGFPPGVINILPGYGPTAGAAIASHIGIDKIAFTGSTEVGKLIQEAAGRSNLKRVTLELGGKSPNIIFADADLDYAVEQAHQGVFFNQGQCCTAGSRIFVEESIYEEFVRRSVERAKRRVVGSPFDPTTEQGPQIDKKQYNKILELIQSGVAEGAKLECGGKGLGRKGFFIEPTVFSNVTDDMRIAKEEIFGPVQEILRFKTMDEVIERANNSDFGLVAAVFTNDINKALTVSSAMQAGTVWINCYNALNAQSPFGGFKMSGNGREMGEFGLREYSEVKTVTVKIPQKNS

[4] = Inhibition of N-terminal His6-tagged recombinant chick RALDH3 expressed in Escherichia coli BL21(DE3) cells using RAL as substrate measured after 30 mins in presence of NADH by Morrison's plot analysis; parameters: species or system Gallus gallus
In short: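 Ki obtained by fitting the Morrison tight-binding equation to the 20-min pre-incubation retinaldehyde/NADH fluorescence inhibition data. Inputs were enzyme concentration (RALDH1 0.358, RALDH2 0.091, RALDH3 0.355, hRALDH2 0.176 μM), substrate concentration and Km. Triplicates from 3–5 independent experiments.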

[5] = target: T3, Retinal dehydrogenase 2 (Gallus gallus) (UniProt O93344); test: Inhibition of N-terminal His6-tagged recombinant chick RALDH2 expressed in Escherichia coli BL21(DE3) cells at 250 nM using RAL as substrate assessed as remaining activity preincubated for 20 mins followed by all-trans-retinaldehyde and substrate addition measured after 30 mins in presence of NAD+ by fluorescence assay
T3 sequence (whole entry): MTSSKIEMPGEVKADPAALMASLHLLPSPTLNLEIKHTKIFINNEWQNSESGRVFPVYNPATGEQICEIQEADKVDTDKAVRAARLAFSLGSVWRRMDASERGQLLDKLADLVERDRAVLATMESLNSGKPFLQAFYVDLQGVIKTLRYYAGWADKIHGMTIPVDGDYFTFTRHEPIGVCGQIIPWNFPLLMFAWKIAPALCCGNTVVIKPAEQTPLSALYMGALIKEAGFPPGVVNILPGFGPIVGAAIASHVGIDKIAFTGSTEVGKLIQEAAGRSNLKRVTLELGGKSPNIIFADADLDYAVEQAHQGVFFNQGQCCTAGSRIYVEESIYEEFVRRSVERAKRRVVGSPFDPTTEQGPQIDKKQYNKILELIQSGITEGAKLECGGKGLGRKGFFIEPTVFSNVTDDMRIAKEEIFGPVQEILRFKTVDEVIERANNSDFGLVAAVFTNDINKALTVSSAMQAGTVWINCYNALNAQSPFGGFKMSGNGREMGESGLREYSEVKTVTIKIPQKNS
In short: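 Chick RALDH2 (91 nM) pre-incubated with 250 nM inhibitor for 0–80 min at 37°C, alone or with 250 μM retinaldehyde or 250 μM NAD+. Reaction then started with the missing substrate and/or cofactor (250 μM retinaldehyde, 4 mM NAD), 30 min at 37°C. Fluorimetric NADH; % activity remaining. Triplicates.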

[6] = target: T3, Retinal dehydrogenase 2 (Gallus gallus); test: Inhibition of RALDH2 in living intact choroid isolated from 4 day recovering chick eyes assessed as inhibition of ATRA synthesis at 1 uM after 24 hrs in presence of […]
[7] = species: Gallus gallus; test: (§2) Inhibition of N-terminal His6-tagged recombinant chick RALDH3 expressed in Escherichia coli BL21(DE3) cells at 100 nM using RAL as substrate assessed as Km preincubated for 20 mins followed by substrate addition and measured after 30 mins in presence of NADH by fluorescence assay (reference value: 84.45 +/- 30.99 microM)
[8] = species: Gallus gallus; test: as §2, with “500” for “100”
[9] = species: Gallus gallus; test: as §2, with “250” for “100”, “Vmax” for “Km”, “107.3” for “84.45”, “15.97 pmol/microM/min)” for “30.99 microM)”
[10] = species: Gallus gallus; test: as §2, with “500” for “100”, “Vmax” for “Km”, “107.3” for “84.45”, “15.97 pmol/microM/min)” for “30.99 microM)”

IC50 [1]: 435 nM
IC50 [2]: 161 nM
IC50 [3]: 191 nM
Activity [5]: 27.8%
inhibition [6]: 42%
Compound: CC1=C(/C=C/C(C)=C/C=C/C(C)=C/C(=O)C(Cl)Cl)C(C)(C)CCC1
Ki [4]: 6.74 nM
Km [7]: 52.7 µM
Km [8]: 26.9 µM
Vmax [9]: 41.6 pmol/µM/min
Vmax [10]: 21.6 pmol/µM/min
